Experimental data taken from ChEMBL document CHEMBL1125117, “Substituted 1,3-dihydro-2H-pyrrolo[2,3-b]pyridin-2-ones as potential antiinflammatory agents” (1990).

What was measured:
[1] = biological target: T1, Polyunsaturated fatty acid 5-lipoxygenase (Homo sapiens) (UniProt P09917); assay: In vitro inhibitory activity against 5-lipoxygenase in human polymorphonuclear (PMN) cells; settings: concentration not given here
T1 sequence (whole entry): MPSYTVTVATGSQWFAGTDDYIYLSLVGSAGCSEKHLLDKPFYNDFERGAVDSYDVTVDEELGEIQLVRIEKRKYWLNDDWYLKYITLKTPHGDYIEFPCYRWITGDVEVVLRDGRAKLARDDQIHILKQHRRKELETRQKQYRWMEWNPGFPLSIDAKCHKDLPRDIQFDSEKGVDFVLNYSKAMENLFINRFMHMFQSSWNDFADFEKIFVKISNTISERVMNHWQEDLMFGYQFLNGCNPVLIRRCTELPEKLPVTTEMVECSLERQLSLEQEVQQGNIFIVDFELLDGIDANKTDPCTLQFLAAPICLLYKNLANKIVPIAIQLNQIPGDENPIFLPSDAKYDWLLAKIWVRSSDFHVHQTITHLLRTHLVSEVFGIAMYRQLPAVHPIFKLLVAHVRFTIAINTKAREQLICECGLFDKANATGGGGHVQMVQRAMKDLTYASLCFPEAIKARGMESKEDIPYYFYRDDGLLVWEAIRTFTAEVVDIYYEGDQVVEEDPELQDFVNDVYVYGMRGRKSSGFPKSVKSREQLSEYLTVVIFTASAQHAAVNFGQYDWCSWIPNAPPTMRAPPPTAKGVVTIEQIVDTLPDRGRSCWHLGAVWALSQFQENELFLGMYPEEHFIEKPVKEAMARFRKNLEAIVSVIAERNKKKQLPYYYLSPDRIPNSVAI
Summary of the method: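 Human PMN neutrophils (2×10^7 cells/mL) in HEPES buffer with 1 mM CaCl2, preincubated 4 min with test compound in DMSO vehicle. Then stimulated with [14C]arachidonic acid plus calcium ionophore A23187 for 5 min and stopped with methanol. 5-HETE was quantitated by HPLC. Reported as % inhibition versus vehicle, tested at 15 μM.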

[2] = system: Rattus norvegicus; assay: In vivo antiinflammatory activity against edema formation in the noninjected(secondary) paw of the rat (before edema stimulation) at dose 25 mg/kg; type: functional
Summary of the method: (§1)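 Adjuvant arthritis in rats, prophylactic regimen. Oral dosing began 1 h before challenge and continued for 21 consecutive days. Heat-killed M. tuberculosis in paraffin oil (6 mg/mL), 0.1 mL injected into the left hind paw, with methylcellulose-treated controls. Both hind paw volumes measured by plethysmograph on day 21. Reported as % change relative to control.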

[3] = system: Rattus norvegicus; assay: In vivo inhibitory activity against cells in reverse passive Arthus reaction (RPAR) assay at dose 25 mg/kg in the pleural cavity of rats.; type: functional
Summary of the method: (§2)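 Male rats, five per group, dosed orally 1 h before iv BSA antigen (5 mg). Rabbit anti-BSA IgG (0.5 mg) given intrapleurally 30 min later. At 4 h, pleural exudate volume was measured and neutrophils counted (Coulter) after saline-EDTA lavage. Reported as % reduction in cells and fluid relative to control.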

[4] = system: Rattus norvegicus; assay: In vivo effect on prostaglandin and leukotriene mediated production in rat pleural cavity was assessed by the inhibition of LTE4 in 5-lipoxygenase/ cyclooxygenase at dose 40 mg/kg
[5] = system: Rattus norvegicus; assay: In vivo effect on prostaglandin and leukotriene mediated production in rat pleural cavity was assessed by the inhibition of fluid volume in 5-lipoxygenase/ cyclooxygenase at dose 40 mg/kg; type: functional
Summary of the method: (§3)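 Rat reversed passive Arthus pleurisy, oral dosing 1 h before challenge. BSA given iv (5 mg), then rabbit anti-BSA IgG intrapleurally 30 min later. At 4 h, exudate was collected into indomethacin/NDGA and its volume recorded. Neutrophils were counted by Coulter counter. TXB2 and LTE4 in ethanol-extracted supernatant were measured by RIA with tritiated recovery spikes. Reported as % inhibition versus control.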

[6] = system: Rattus norvegicus; assay: In vivo effect on prostaglandin and leukotriene mediated production in rat pleural cavity was assessed by the inhibition of cell influx in 5-lipoxygenase/ cyclooxygenase at dose 40 mg/kg; type: functional; summary of the method: as §3
[7] = system: Rattus norvegicus; assay: In vivo inhibitory activity against fluid in reverse passive Arthus reaction (RPAR) assay at dose 25 mg/kg in the pleural cavity of rats.; type: functional; summary of the method: as §2
[8] = system: Rattus norvegicus; assay: In vivo antiinflammatory activity against edema formation in the injected(primary) paw of the rat(before edema stimulation) at dose 25 mg/kg; type: functional; summary of the method: as §1
[9] = system: Rattus norvegicus; assay: In vivo effect on prostaglandin and leukotriene mediated production in rat pleural cavity was assessed by the inhibition of TXB2 in 5-lipoxygenase/ cyclooxygenase at dose 40 mg/kg; type: functional; summary of the method: as §3
[10] = biological target: Cyclooxygenase (Homo sapiens) (UniProt P35354+P23219); assay: In vitro inhibitory activity against Prostaglandin G/H synthase in human platelets; design: concentration or dose not given beside the values; settings: concentration not given here
Summary of the method: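 Human platelets (2×10^5/mL) in HEPES buffer with 0.5 mM EGTA and 1.5 mM CaCl2, incubated 4 min with compound in DMSO vehicle. Then given [14C]arachidonic acid and A23187 ionophore for 5 min and stopped with methanol. HHT was measured by reverse-phase HPLC. Reported as % inhibition of HHT versus vehicle, at 15 μM.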

[11] = system: Rattus norvegicus; assay: In vivo effect on prostaglandin and leukotriene mediated production in rat pleural cavity was assessed by the inhibition of LTE4 in 5-lipoxygenase/ cyclooxygenase at dose 20 mg/kg
[12] = system: Rattus norvegicus; assay: In vivo effect on prostaglandin and leukotriene mediated production in rat pleural cavity was assessed by the inhibition of fluid volume in 5-lipoxygenase/ cyclooxygenase at dose 20 mg/kg; type: functional; summary of the method: as §3
[13] = system: Rattus norvegicus; assay: In vivo effect on prostaglandin and leukotriene mediated production in rat pleural cavity was assessed by the inhibition of cell influx in 5-lipoxygenase/ cyclooxygenase at dose 20 mg/kg; type: functional; summary of the method: as §3
[14] = system: Rattus norvegicus; assay: In vivo effect on prostaglandin and leukotriene mediated production in rat pleural cavity was assessed by the inhibition of TXB2 in 5-lipoxygenase/ cyclooxygenase at dose 20 mg/kg; type: functional; summary of the method: as §3

inhibition [1] [%] | inhibition [10] [%] | SMILES | inhibition in vivo at 25 mg/kg [2] [%] | ED50 [3] [mg/kg] | LTE4 inhibition [4] [%] | inhibition in vivo at 40 mg/kg [5] [%] | inhibition in vivo at 40 mg/kg [6] [%] | ED50 [7] [mg/kg] | inhibition in vivo at 25 mg/kg [8] [%] | inhibition in vivo at 40 mg/kg [9] [%] | LTE4 inhibition [11] [%] | inhibition in vivo at 20 mg/kg [12] [%] | inhibition in vivo at 20 mg/kg [13] [%] | inhibition in vivo at 20 mg/kg [14] [%]
0 | 0 | CC1(C)C(=O)N(c2ccccc2)c2ncccc21 | 24 | 21.9 | 54 | 60 | 70 | 35.1 | 0 | 54 | – | – | – | –
2 | 0 | CC1(C)C(=O)N(c2ccc(F)cc2)c2ncccc21 | 48 | 4.5 | – | – | – | 29.5 | 0 | – | 36 | 43 | 70 | 53
